Laboratory results reported in PMC10651775 (Blood, 2022).
Where a name gives a salt, the structure may show the parent alone. Read-outs that look alike come from different tables or passages of the source.

How the values were obtained:
[1] = test system: R/R ATL; conditions: phase 2 study (5/16); cited from earlier work
[2] = test system: patients with R/R ATL; format: in vivo, human
Outline: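 Adults with R/R ATL (acute, lymphoma or unfavourable chronic type) took oral test compound (EZH1/EZH2 inhibitor) 200 mg once daily, fasting, in continuous 28-day cycles until progression or unacceptable toxicity; 50 mg if on strong CYP3A plus P-gp inhibitors. An independent committee assessed response at week 4, then every 8 weeks, then every 12 weeks after week 48, using modified ATL criteria without the ≥4-week persistence requirement.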

[3] = test system: patients with R/R ATL; assay: Phase 2 trial of valemetostat: investigator-assessed response; format: in vivo, human; conditions: 7/25 (CR plus CRu)
Outline: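 Investigator-assessed response in patients given ≥1 dose of oral test compound, 200 mg once daily, fasting, 28-day cycles. Nodal/extranodal lesions were measured by CT as sums of products of greatest diameters, skin by visual review and modified severity-weighted assessment tool, and blood by white cell, lymphocyte and abnormal lymphocyte counts. ORR was the proportion with best response CR, CRu or PR, with a Clopper-Pearson 90% CI.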

[4] = Plasma valemetostat pharmacokinetics, noncompartmental analysis; format: in vivo, human; conditions: Mean (SD); for AUC / Cmax: human, plasma, oral, 200 mg; for AUC: AUCtau, Cycle 1 day 15 (steady state)
Outline: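 Patients took oral test compound, 200 mg once daily, fasting. Serial and trough blood samples were taken for plasma drug levels. Total and unbound drug were measured at steady state on cycle 1 day 15. Accumulation ratio was derived from AUC over the dosing interval.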

[5] = test system: patients with R/R ATL; assay: Phase 2 trial of valemetostat: safety; format: in vivo, human
Outline: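 Safety population: all patients receiving ≥1 dose of oral test compound, 200 mg once daily, fasting, in continuous 28-day cycles; dose was reduced to 50 mg with strong CYP3A plus P-gp inhibitors. Adverse events were coded with MedDRA version 23.1 and graded by CTCAE version 5.0.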

[6] = test system: H3K27 trimethylation; conditions: compared with the EZH2-selective inhibitor tazemetostat; cited from earlier work
[7] = test system: ATL cell; conditions: compared with tazemetostat and GSK126; cited from earlier work
[8] = test system: R/R ATL; conditions: phase 2 study (3/12); cited from earlier work
[9] = IEAC best response, ATL subtype Acute, N=16
[10] = IEAC best response, ATL subtype Lymphoma, N=6
[11] = IEAC best response, ATL subtype Unfavorable chronic, N=3
[12] = IEAC best response, All patients, N=25
[13] = IEAC best response, Disease site Nodal or extranodal lesions, N=20
[14] = IEAC best response, Disease site Peripheral blood, N=9
[15] = IEAC best response, Disease site Skin lesions, N=7
[16] = IEAC best response, Disease status Recurrent, N=6
[17] = IEAC best response, Disease status Refractory, N=11
[18] = IEAC best response, Disease status Relapsed, N=8
[19] = IEAC best response, Prior lenalidomide treatment No, N=17
[20] = IEAC best response, Prior lenalidomide treatment Yes, N=8
[21] = IEAC best response, Prior mogamulizumab treatment No, N=1
[22] = IEAC best response, Prior mogamulizumab treatment Yes, N=24
[23] = Grade ≥3 hematologic TEAE, % of patients
[24] = hematologic TEAE, all grades, % of patients

Molecule: Nc1cccc2c1CN(C1CCC(=O)NC1=O)C2=O (stereo not shown) [lenalidomide]
- ORR in nodal or extranodal lesions [1]: 31%

Molecule: Cc1cc(C)c(CNC(=O)c2cc(Cl)c3c(c2C)O[C@@](C)([C@H]2CC[C@H](N(C)C)CC2)O3)c(=O)[nH]1 [valemetostat, Valemetostat tosylate]
- ORR in nodal or extranodal lesions ([2]; IEAC): 50%
- CR [2, 9]: 5 (31.3) n (%)
- CRu [2, 9]: 0 n (%)
- ORR [2, 9]: 10 (62.5) n (%)
- PD [2, 9]: 2 (12.5) n (%)
- PR [2, 9]: 5 (31.3) n (%)
- CR [2, 10]: 0 n (%)
- CRu [2, 10]: 0 n (%)
- ORR [2, 10]: 1 (16.7) n (%)
- PD [2, 10]: 0 n (%)
- PR [2, 10]: 1 (16.7) n (%)
- CR [2, 11]: 0 n (%)
- CRu [2, 11]: 0 n (%)
- ORR [2, 11]: 1 (33.3) n (%)
- PD [2, 11]: 1 (33.3) n (%)
- PR [2, 11]: 1 (33.3) n (%)
- CR [2, 12]: 5 (20.0) n (%)
- CRu [2, 12]: 0 n (%)
- ORR [2, 12]: 12 (48.0) n (%)
- PD [2, 12]: 3 (12.0) n (%)
- PR [2, 12]: 7 (28.0) n (%)
- CR [2, 13]: 6 (30.0) n (%)
- CRu [2, 13]: 2 (10.0) n (%)
- ORR [2, 13]: 10 (50.0) n (%)
- PD [2, 13]: 3 (15.0) n (%)
- PR [2, 13]: 2 (10.0) n (%)
- CR [2, 14]: 2 (22.2) n (%)
- ORR [2, 14]: 8 (88.9) n (%)
- PD [2, 14]: 0 n (%)
- PR [2, 14]: 6 (66.7) n (%)
- CR [2, 15]: 1 (14.3) n (%)
- PD [2, 15]: 0 n (%)
- PR [2, 15]: 2 (28.6) n (%)
- CR [2, 16]: 1 (16.7) n (%)
- CRu [2, 16]: 0 n (%)
- ORR [2, 16]: 4 (66.7) n (%)
- PD [2, 16]: 0 n (%)
- PR [2, 16]: 3 (50.0) n (%)
- CR [2, 17]: 3 (27.3) n (%)
- CRu [2, 17]: 0 n (%)
- ORR [2, 17]: 5 (45.5) n (%)
- PD [2, 17]: 2 (18.2) n (%)
- PR [2, 17]: 2 (18.2) n (%)
- CR [2, 18]: 1 (12.5) n (%)
- CRu [2, 18]: 0 n (%)
- ORR [2, 18]: 3 (37.5) n (%)
- PD [2, 18]: 1 (12.5) n (%)
- PR [2, 18]: 2 (25.0) n (%)
- CR [2, 19]: 5 (29.4) n (%)
- CRu [2, 19]: 0 n (%)
- ORR [2, 19]: 8 (47.1) n (%)
- PD [2, 19]: 2 (11.8) n (%)
- PR [2, 19]: 3 (17.6) n (%)
- CR [2, 20]: 0 n (%)
- CRu [2, 20]: 0 n (%)
- ORR [2, 20]: 4 (50.0) n (%)
- PD [2, 20]: 1 (12.5) n (%)
- PR [2, 20]: 4 (50.0) n (%)
- CR [2, 21]: 1 (100.0) n (%)
- CRu [2, 21]: 0 n (%)
- ORR [2, 21]: 1 (100.0) n (%)
- PD [2, 21]: 0 n (%)
- PR [2, 21]: 0 n (%)
- CR [2, 22]: 4 (16.7) n (%)
- CRu [2, 22]: 0 n (%)
- ORR [2, 22]: 11 (45.8) n (%)
- PD [2, 22]: 3 (12.5) n (%)
- PR [2, 22]: 7 (29.2) n (%)
- median TTR (time to response) ([2]; IEAC-assessed, range 1.0-5.6 months): 1.4 months
- ORR by subtype ([2]; IEAC, acute (10/16)): 62.5%
- CR rate ([2]; IEAC, all patients (5/25)): 20.0%
- PR rate ([2]; IEAC, all patients (7/25)): 28.0%
- TCR (tumor control rate) ([2]; IEAC, best response CR, CRu, PR or SD, 95% CI 68.8-97.5): 88.0%
- ORR by subtype ([2]; IEAC, lymphoma (1/6)): 16.7%
- ORR ([2]; IEAC, patients pretreated with mogamulizumab (11/24), 90% CI 28.2-64.2): 45.8%
- ORR ([2]; IEAC, patients refractory to mogamulizumab-containing therapies (3/6)): 50.0%
- ORR ([2]; IEAC, patients with prior lenalidomide treatment (4/8), 90% CI 15.7-84.3): 50%
- ORR by disease status ([2]; IEAC, recurrent (4/6)): 66.7%
- ORR by disease status ([2]; IEAC, refractory disease (5/11)): 45.5%
- ORR by disease status ([2]; IEAC, relapsed (3/8)): 37.5%
- ORR by subtype ([2]; IEAC, unfavorable chronic (1/3)): 33.3%
- centrally reviewed IEAC-assessed ORR ([2]; all patients (12/25), 90% CI 30.5-65.9): 48.0%
- responders with an ongoing response ([2]; at data cutoff (6/12)): 50%
- patients who achieved SD able to receive valemetostat for ≥6 months ([2]; following treatment initiation): 4 of 10
- median PFS ([2]; immature, 95% CI 3.0 months to not estimable): 7.4 months
- median OS ([2]; immature, 95% CI 6.5-16.4 months): 16.4 months
- responses converted from PR to CR ([2]; in vivo): 2 patients
- investigator-assessed CR rate [3]: 28.0%
- Rac (accumulation ratio for AUCtau) ([4]; Total, Cycle 1 day 15): 1.19
- Rac (accumulation ratio for AUCtau) ([4]; Unbound, Cycle 1 day 15): 1.27
- AUC ([4]; Total): 20800 ng·h/mL
- AUC ([4]; Unbound): 584 ng·h/mL
- Cmax ([4]; Total valemetostat, Cycle 1 day 1, 200 mg once daily): 2230 ng/mL
- Cmax ([4]; Total valemetostat, Cycle 1 day 15): 2300 ng/mL
- Cmax ([4]; Unbound valemetostat, Cycle 1 day 1): 81.7 ng/mL
- Cmax ([4]; Unbound valemetostat, Cycle 1 day 15): 84.9 ng/mL
- TEAEs leading to dose reduction ([5]; 2 patients): 8%
- Serious TEAEs ([5]; 8 patients): 32%
- Secondary malignancies, including hematologic malignancy or myelodysplastic syndrome ([5]; AE of special interest): not observed
- TEAEs that required dose interruption ([5]; Five patients): 20%
- anemia [5, 23]: 32%
- leukopenia [5, 23]: 12%
- lymphopenia [5, 23]: 16%
- neutropenia [5, 23]: 12%
- thrombocytopenia [5, 23]: 32%
- Grade ≥3 TEAEs ([5]; N = 25): 15 (60.0) n (%)
- Grade ≥3 TRAEs ([5]; N = 25): 14 (56.0) n (%)
- Serious TEAE ([5]; N = 25): 8 (32.0) n (%)
- Serious TRAEs ([5]; N = 25): 7 (28.0) n (%)
- TEAEs leading to discontinuation ([5]; N = 25): 2 (8.0) n (%)
- TEAEs leading to interruption ([5]; N = 25): 5 (20.0) n (%)
- TEAEs leading to reduction ([5]; N = 25): 2 (8.0) n (%)
- TRAEs ([5]; N = 25): 24 (96.0) n (%)
- TRAEs leading to discontinuation ([5]; N = 25): 2 (8.0) n (%)
- TRAEs leading to interruption ([5]; N = 25): 4 (16.0) n (%)
- TRAEs leading to reduction ([5]; N = 25): 2 (8.0) n (%)
- TEAEs ([5]; N = 25, All AEs): 25 (100.0) n (%)
- Alopecia ([5]; TEAE, All grades, N = 25): 10 (40.0) n (%)
- Decreased appetite ([5]; TEAE, All grades, N = 25): 5 (20.0) n (%)
- Dysgeusia ([5]; TEAE, All grades, N = 25): 9 (36.0) n (%)
- Pyrexia ([5]; TEAE, All grades, N = 25): 5 (20.0) n (%)
- anemia ([5]; TEAE, All grades, N = 25): 13 (52.0) n (%)
- leukopenia ([5]; TEAE, All grades, N = 25): 5 (20.0) n (%)
- lymphopenia ([5]; TEAE, All grades, N = 25): 6 (24.0) n (%)
- neutropenia ([5]; TEAE, All grades, N = 25): 7 (28.0) n (%)
- thrombocytopenia ([5]; TEAE, All grades, N = 25): 20 (80.0) n (%)
- Alopecia ([5]; TEAE, Grade ≥3, N = 25): 0 n (%)
- Decreased appetite ([5]; TEAE, Grade ≥3, N = 25): 2 (8.0) n (%)
- Dysgeusia ([5]; TEAE, Grade ≥3, N = 25): 0 n (%)
- Pyrexia ([5]; TEAE, Grade ≥3, N = 25): 0 n (%)
- anemia ([5]; TEAE, Grade ≥3, N = 25): 8 (32.0) n (%)
- leukopenia ([5]; TEAE, Grade ≥3, N = 25): 3 (12.0) n (%)
- lymphopenia ([5]; TEAE, Grade ≥3, N = 25): 4 (16.0) n (%)
- neutropenia ([5]; TEAE, Grade ≥3, N = 25): 3 (12.0) n (%)
- thrombocytopenia ([5]; TEAE, Grade ≥3, N = 25): 8 (32.0) n (%)
- discontinued study treatment owing to AEs ([5]; Two patients (cardiac failure, thrombocytopenia)): 8%
- patients with thrombocytopenia who required dose modification ([5]; discontinuation 1 patient, dose interruption 2 patients): Three of 20
- median time to recovery ([5]; grade 4 thrombocytopenia, recovery to platelet count ≥25 × 10^9/L): 3 days
- anemia [5, 24]: 52%
- leukopenia [5, 24]: 20%
- lymphopenia [5, 24]: 24%
- neutropenia [5, 24]: 28%
- thrombocytopenia [5, 24]: 80%
- patients requiring a red blood cell transfusion for anemia ([5]; in vivo): 3 patients
- patients requiring platelet transfusions for thrombocytopenia ([5]; in vivo): Five
- treatment-related deaths ([5]; in vivo): No treatment-related deaths occurred
- patients who experienced grade 4 thrombocytopenia ([5]; platelet count <25 × 10^9/L): 3 patients
- H3K27 trimethylation [6]: strongly reduced H3K27 trimethylation
- attenuation of ATL cell growth in vitro [7]: greater attenuation of ATL cell growth in vitro at lower concentrations than tazemetostat and GSK126

B1: mogamulizumab: defucosylated anti-CCR4 antibody (antibody, chains of the INN, looked up, V domains shown)
VH: EVQLVESGGDLVQPGRSLRLSCAASGFIFSNYGMSWVRQAPGKGLEWVATISSASTYSYYPDSVKGRFTISRDNAKNSLYLQMNSLRVEDTALYYCGRHSDGNFAFGYWGQGTLVTVSS
VL: DVLMTQSPLSLPVTPGEPASISCRSSRNIVHINGDTYLEWYLQKPGQSPQLLIYKVSNRFSGVPDRFSGSGSGTDFTLKISRVEAEDVGVYYCFQGSLLPWTFGQGTKVEIK
- ORR in nodal or extranodal lesions [8]: 25%
